Data set [1] can be described thus: The half-life period in vitro in plasma. In kind it is ADME, cell-free. In outline:
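Rat plasma (1.0 mL) spiked with 5 µL of drug dissolved at 2 mg/mL in 80% aqueous acetonitrile, incubated at 37 °C for 60 min. Parent drug and products followed by ion-paired HPLC with internal standard; metabolites identified by retention times of synthesized authentic samples. Stability expressed as half-life (min), mean of two separate experiments.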

Data set [2] in a line: The half-life period in vitro in rat small Intestine Homogenate. It is filed as ADME. The gist of the method: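 Small intestine from rats fasted 20 h, saline-washed, homogenized in 8 vol 1/10 M sodium phosphate pH 7.4, spun at 600g for 15 min; supernatant (1.0 mL) given 10 µL drug (5 mg/mL in 80% aqueous acetonitrile), 37 °C, 60 min. Aliquots quenched at intervals with acetonitrile containing internal standard and analyzed by HPLC. Half-life (min), mean of two experiments.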

The structures appear in SMILES notation.

The term half-life denotes the time in which the quantity being followed falls by half. A low value points to fast loss. As for `C/C(=C\c1ccc(C(=O)Oc2ccc(C(=N)N)cc2)cc1)C(=O)N(CC(=O)O)C1CCCCC1`, the values for the half-life in data set [1] and in data set [2] were more than 60 min and 49 min, respectively.

`C=CCN(CCC(=O)O)C(=O)/C(C)=C/c1ccc(C(=O)Oc2ccc(C(=N)N)cc2)cc1`: the half-life in data set [1] is 47 min; in data set [2], more than 60 min. On the same counts, the results for `CCOC(=O)CN(C(=O)/C(C)=C/c1ccc(C(=O)Oc2ccc(C(=N)N)cc2)cc1)C1CCCCC1` are less than 5 min and more than 60 min. For the compound `C/C(=C\c1ccc(C(=O)Oc2ccc(C(=N)N)cc2)cc1)C(=O)N(CC(=O)O)C1CCCC1`, the half-life is 23 min in data set [1] and 42 min in data set [2]. On the same counts, the results for `CCOC(=O)CN(C(=O)/C(C)=C/c1ccc(C(=O)Oc2ccc(C(=N)N)cc2)cc1)C1CCCC1` are less than 5 min and more than 60 min.

Compound `CCOC(=O)C(C(=O)OCC)N(CCCC(=O)O)C(=O)/C(C)=C/c1ccc(C(=O)Oc2ccc(C(=N)N)cc2)cc1` had a half-life in data set [1] of 29 min. `C/C(=C\c1ccc(C(=O)Oc2ccc(C(=N)N)cc2)cc1)C(=O)N(CC(=O)O)Cc1ccccc1`: the half-life is more than 60 min in data set [1] and 50 min in data set [2]. In the case of `CCOC(=O)CCCN(C(=O)/C(C)=C/c1ccc(C(=O)Oc2ccc(C(=N)N)cc2)cc1)C(C(=O)OCC)C(=O)OCC`, the half-life in data set [1] is less than 1 min. As for `C/C(=C\c1ccc(C(=O)Oc2ccc(C(=N)N)cc2)cc1)C(=O)N(CCO)Cc1ccccc1`, the half-life in data set [1] is less than 5 min; in data set [2], 41 min. For `C=CCN(CCCC(=O)O)C(=O)/C(C)=C/c1ccc(C(=O)Oc2ccc(C(=N)N)cc2)cc1`, in that order: more than 60 min and 55 min. On the same counts, the results for `CCOC(=O)CN(Cc1ccccc1)C(=O)/C(C)=C/c1ccc(C(=O)Oc2ccc(C(=N)N)cc2)cc1` are less than 1 min and 44 min. Regarding `CCN(CC(=O)O)C(=O)/C(C)=C/c1ccc(C(=O)Oc2ccc(C(=N)N)cc2)cc1`, the half-life in data set [1] was 60 min; in data set [2], more than 60 min. Consider `CCOC(=O)CCCN(C(=O)/C(C)=C/c1ccc(C(=O)Oc2ccc(C(=N)N)cc2)cc1)C(C(=O)O)C(=O)OCC` (stereo not given), for which the half-life in data set [1] is 14 min. On the same count and under the same terms, to `C=CCN(CCC(=O)OCC)C(=O)/C(C)=C/c1ccc(C(=O)Oc2ccc(C(=N)N)cc2)cc1` belongs less than 1 min. In data set [1], `C=CCN(CCCC(=O)OCC)C(=O)/C(C)=C/c1ccc(C(=O)Oc2ccc(C(=N)N)cc2)cc1` showed a half-life of less than 1 min.

(Values after ChEMBL document CHEMBL1128185, “New orally active serine protease inhibitors: structural requirements for their good oral activity” (J Med Chem, 1995).)
